Hits are enriched below; roughly 9.6% of the tested compounds scored in any of these assays.
PTEN del growth: growth suppressors of cells with PTEN tumor suppressor deletion. HCT116 PTEN-null viability, CellTiter-Glo, 60 h; stronger effect = lower value. viability, % at 10 µM. 1.2% of 140,000 active;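 active = viability at or below a set limit, 4 SD under the median of all tested compounds, cut at about 3.7% in these data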;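 also: PTEN knockout HCT116 line with beta catenin targeted HCT116 as companion control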
TNAP inh hi DEA: TNAP (human) inhibition, high acceptor; P05186; purified TNAP, CDP-star luminescence, 1 M DEA; inhibition, % at 20 µM; 0.03% of 200,000 active;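 active = over 50% inhibition of tissue-nonspecific alkaline phosphatase at 20 µM in the single-dose screen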
Target sequence (P05186 whole entry, looked up): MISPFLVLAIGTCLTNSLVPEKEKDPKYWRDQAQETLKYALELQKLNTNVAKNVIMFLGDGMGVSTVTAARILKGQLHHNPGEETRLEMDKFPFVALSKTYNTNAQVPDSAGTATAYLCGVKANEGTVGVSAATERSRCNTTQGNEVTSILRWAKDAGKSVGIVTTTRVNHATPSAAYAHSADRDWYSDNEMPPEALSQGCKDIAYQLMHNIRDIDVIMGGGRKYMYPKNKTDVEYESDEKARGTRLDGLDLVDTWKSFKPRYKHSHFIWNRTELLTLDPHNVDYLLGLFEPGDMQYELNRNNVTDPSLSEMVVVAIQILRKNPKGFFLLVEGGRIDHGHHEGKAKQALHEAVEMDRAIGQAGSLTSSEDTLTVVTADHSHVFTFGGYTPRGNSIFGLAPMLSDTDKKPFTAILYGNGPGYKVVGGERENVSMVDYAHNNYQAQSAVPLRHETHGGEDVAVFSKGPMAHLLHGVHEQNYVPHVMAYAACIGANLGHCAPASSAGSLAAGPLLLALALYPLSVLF
L major viab: Leishmania major promastigote growth inhibition | 9% of 200,000 active | Leishmania major promastigotes, resazurin fluorescence viability | AID 1063 | inhibition, % at 10 µM; in the data active = inhibition above about 50%;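 also: promastigotes grown with compound for 44 hours at 28 °C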
bCat KO growth: beta-catenin-lacking colon tumor cell growth suppression; viability, % at 10 µM; 1.5% of 140,000 active; HCT116 beta-catenin knockout viability, CellTiter-Glo, 60 h; stronger effect = lower value;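 active = viability at or under a set limit, the compound median less 4 SD, cut at about 6% in these data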
TNAP act hi DEA: increases human TNAP activity under high phosphate acceptor concentration; P05186; purified TNAP, CDP-star luminescence, 1 M DEA, 30 min; stronger effect = higher value; 0 = EDTA background, 1 = DMSO-only activity; activation factor at 20 µM; 200,000 tested, under 10 active;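 active = activation factor at least 2 at 20 µM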
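Measured by: Luminescent substrate turnover signal | Test system: Human TNAP | Input: TNAP 1/800 final | Dosing: 20 µM single point | Schedule: 30 min, room temperature | Controls: EDTA wells as negative control, DMSO wells as positive control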
TNAP inh no acc: inhibitors of human TNAP without phosphate acceptor; P05186; 0.26% of 200,000 active; inhibition, % at 20 µM; purified TNAP, CDP-star luminescence, 30 min;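 active = tissue-nonspecific alkaline phosphatase inhibition above about 50% at 20 µM in the single-dose screen, limit read from the data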
L major 1uM: blocks Leishmania major promastigote growth at 1 uM, repeat screen; shares compounds with L major viab; L. major promastigote growth, resazurin fluorescence, 48 h; inhibition, % at 1 µM; 13% of 1,100 active; AID 1258;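 active = inhibition above about 50% in both repeat tests, limit read from the data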
Hits are given with their value; n = inactive; x = no result given.

SMILES | PTEN del growth | TNAP inh hi DEA | L major viab | bCat KO growth | TNAP act hi DEA | TNAP inh no acc | L major 1uM
COc1ccccc1NC(=O)N(Cc1ccc2c(c1)OCO2)Cc1nc2ccccc2c(=O)[nH]1 | n | n | n | n | n | n | x
CC(=O)N1C(C)(C)CC(=NOC(=O)c2ccc(C)cc2)CC1(C)C | x | n | n | x | n | n | x
Cc1ccc(S(=O)(=O)N[C@H](C(=O)OCn2nnc3ccccc3c2=O)C(C)C)cc1 | x | n | 67 | n | n | n | n
COc1cc(C(=O)Nc2cccc3cccnc23)cc(OC)c1OC | n | n | n | n | n | n | x
Cc1ccc(C(=O)NCc2ccco2)cc1S(=O)(=O)Nc1cccc(C)c1C | n | n | n | n | n | n | x
CCOC(=O)CCC(=O)Nc1cccc([N+](=O)[O-])c1 | n | n | n | n | n | n | x
CCOC(=O)C1=C(c2ccccc2)O/C(=C(/C#N)C(F)(F)F)S1 | n | n | 74 | n | n | n | n
CCn1cc([N+](=O)[O-])c(C(=O)N2N=C(c3ccc(OC)cc3OC)CC2c2ccccc2O)n1 (stereo not given) | n | n | 60 | n | n | n | n
Cc1ccc2[nH]c3c(c2c1)CCCC3=O | n | n | n | n | n | n | x
COC(=O)C(Cc1cnc(Cl)s1)(C(=O)OC)c1ccc([N+](=O)[O-])cc1[N+](=O)[O-] | n | n | 63 | n | n | n | n
COC(=O)Cc1ccc(NC(=S)NN2CCOCC2)cc1 | n | n | n | n | n | n | x
Cn1cc(C(=O)NCc2cccs2)c(=O)c2cc(S(=O)(=O)N3CCCC3)ccc21 | n | n | n | n | n | n | x
CC1(C)CC2(CC(c3ccccc3F)c3cc(Cl)c(O)cc3O2)NC(=S)N1 (stereo not given) | x | n | 83 | x | n | n | n
Cc1ccc(N(C(=O)Cn2nnc(-c3ccccc3)n2)C(C(=O)NC2CCCCC2)c2ccccn2)cc1C (stereo not given) | n | n | n | n | n | n | x
O=C(Nc1ccccc1)Nc1ccccc1NS(=O)(=O)c1cccs1 | n | n | n | n | n | n | x
O=C(NC1CCCC1)C(c1ccccc1)N(Cc1cccnc1)C(=O)Cc1cccs1 (stereo not given) | x | n | n | x | n | n | x
NCCc1nnc(SCc2ccccc2F)o1 | n | n | n | n | n | n | x
ClCc1nnc(-c2cc3c(s2)CCCC3)o1 | x | n | 98 | x | n | n | n
COC(=O)c1nnn(-c2nonc2N)c1COc1ccc(C=O)cc1OC | x | n | n | x | n | n | x
Cn1cccc1C1Nc2ccccc2NC2=C1C(=O)CC(C)(C)C2 (stereo not given) | n | n | 91 | n | n | n | n
Cc1noc(C)c1S(=O)(=O)NCCCN1CCN(Cc2ccccc2)CC1 | n | n | 92.2 | n | n | n | n
Cc1cc(C)c(/C=N/n2c(C)cc(C)c(C#N)c2=O)c(C)c1 | n | n | 73 | n | n | n | n
CN1CCN(/N=C/c2ccc(-c3ccccc3)cc2)CC1 | x | n | 98 | x | n | n | n
COc1ccc(NC(=O)N2CCN(S(C)(=O)=O)CC2)c(OC)c1 | x | n | n | x | n | n | x
CCOC(=O)Nc1ccc2c(c1)Nc1ccccc1S2 | n | n | 67 | n | n | n | n
SMILES | PTEN del growth | TNAP inh hi DEA | L major viab | bCat KO growth | TNAP act hi DEA | TNAP inh no acc | L major 1uM
Cc1ccc(C)c(S(=O)(=O)NCCOC(=O)Nc2sc(=S)n(C)c2C)c1 | n | n | 88 | n | n | n | n
Cc1noc(C)c1COc1ccc(C(=O)Nc2cccnc2)cc1 | x | n | n | x | n | n | x
Cc1cccc(Nc2nc(N3CCN(C)CC3)nc(N)c2[N+](=O)[O-])c1 | n | n | 96 | n | n | n | n
Cc1ccc(OC(C)c2nnc(N)s2)cc1Cl (stereo not given) | n | n | 100 | n | n | n | n
CC(C)Cn1nc(NC(=O)C2CCCO2)c2cc3ccccc3nc21 (stereo not given) | n | n | 63 | n | n | n | n
O=c1c2c3nc4ccccc4nc3n(Cc3ccccc3)c2ncn1Cc1ccco1 | n | n | n | n | n | n | x
COc1ccc(CNC(=O)CN(Cc2ccc(Cl)cc2)S(=O)(=O)c2ccccc2)cc1 | n | n | n | n | n | n | x
Cc1c(C(=O)NCC2COc3ccccc3O2)oc2ccc(S(=O)(=O)N3CC(C)CC(C)C3)cc12 (stereo not given) | n | n | 59 | n | n | n | n
CCC1CCCCN1CC(O)Cn1c2ccccc2n2c(=O)cc(C)c(C#N)c12 (stereo not given) | n | n | 81 | n | n | n | n
COC(=O)Nc1nn(-c2ccc(OC)cc2)c(=O)c(C#N)c1C | x | n | n | x | n | n | x
